In ChEMBL document CHEMBL4699498 (J Med Chem, 2020):
Active and inactive are the calls of the source. The rule behind the calls is not given here.

What was measured:
MDA-MB-436 = test: Antiproliferative activity against human MDA-MB-436 cells assessed as cell growth inhibition incubated for 7 days by CCK-8 assay; format: functional, cell-based; settings: MDA-MB-436, 168 h
How it was run: (§1)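 Cells were sub-cultured at least twice and seeded for 24 h before dosing. Compounds came from 10 mM DMSO stocks, given as 10 points of 3-fold serial dilution starting at 10-20 μM. Incubation was about 7 days (Capan-1 13 days) at 37 °C, 5% CO2. Read-out was CCK-8 absorbance at 450 nm, as % growth versus DMSO wells (duplicate wells). IC50 was fitted by nonlinear regression; three independent experiments.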

CAPAN-1 = test: Antiproliferative activity against human CAPAN-1 cells assessed as cell growth inhibition incubated for 13 days by CCK-8 assay; format: functional, cell-based; settings: CAPAN-1, 312 h; how it was run: as §1
[1] = molecular target: T1, Protein cereblon/Poly [ADP-ribose] polymerase 1 (Homo sapiens, UniProt P09874+Q96SW2); test: Protac activity at CRBN/PARP1 in human MDA-MB-436 cells assessed as induction of PARP1 degradation at 1 to 1000 nM incubated for 24 hrs by Western blot analysis; format: cell-based; settings: dose nM 1-1000, time 24.0 hrs
T1 sequence (P09874 2-1014 limits assumed): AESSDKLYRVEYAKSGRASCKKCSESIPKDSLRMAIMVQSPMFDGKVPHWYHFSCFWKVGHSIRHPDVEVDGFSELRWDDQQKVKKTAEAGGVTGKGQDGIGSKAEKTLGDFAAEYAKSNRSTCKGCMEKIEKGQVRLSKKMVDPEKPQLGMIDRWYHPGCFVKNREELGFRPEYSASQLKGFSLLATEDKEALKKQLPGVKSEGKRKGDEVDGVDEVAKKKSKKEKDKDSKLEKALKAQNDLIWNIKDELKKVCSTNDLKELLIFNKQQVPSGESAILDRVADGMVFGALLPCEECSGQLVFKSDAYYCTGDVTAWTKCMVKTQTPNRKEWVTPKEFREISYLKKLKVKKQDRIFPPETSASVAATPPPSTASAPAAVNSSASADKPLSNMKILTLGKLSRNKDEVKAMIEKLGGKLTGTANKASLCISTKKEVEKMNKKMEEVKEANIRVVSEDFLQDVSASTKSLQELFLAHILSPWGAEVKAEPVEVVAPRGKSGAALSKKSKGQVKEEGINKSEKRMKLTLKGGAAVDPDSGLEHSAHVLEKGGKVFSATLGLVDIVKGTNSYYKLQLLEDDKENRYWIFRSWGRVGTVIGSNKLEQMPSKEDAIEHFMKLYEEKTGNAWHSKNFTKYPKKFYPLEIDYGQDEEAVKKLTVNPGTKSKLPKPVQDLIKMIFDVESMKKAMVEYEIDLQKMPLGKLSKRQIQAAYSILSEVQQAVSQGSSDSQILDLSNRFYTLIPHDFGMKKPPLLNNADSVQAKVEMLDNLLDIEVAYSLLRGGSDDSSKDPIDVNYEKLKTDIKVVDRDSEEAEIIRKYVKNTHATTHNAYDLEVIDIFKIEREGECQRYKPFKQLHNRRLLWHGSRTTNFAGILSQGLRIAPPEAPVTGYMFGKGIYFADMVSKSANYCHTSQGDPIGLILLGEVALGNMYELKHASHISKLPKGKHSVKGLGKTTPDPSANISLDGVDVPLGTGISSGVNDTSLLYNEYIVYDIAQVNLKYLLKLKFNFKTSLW
T1 sequence (Q96SW2 whole entry partner): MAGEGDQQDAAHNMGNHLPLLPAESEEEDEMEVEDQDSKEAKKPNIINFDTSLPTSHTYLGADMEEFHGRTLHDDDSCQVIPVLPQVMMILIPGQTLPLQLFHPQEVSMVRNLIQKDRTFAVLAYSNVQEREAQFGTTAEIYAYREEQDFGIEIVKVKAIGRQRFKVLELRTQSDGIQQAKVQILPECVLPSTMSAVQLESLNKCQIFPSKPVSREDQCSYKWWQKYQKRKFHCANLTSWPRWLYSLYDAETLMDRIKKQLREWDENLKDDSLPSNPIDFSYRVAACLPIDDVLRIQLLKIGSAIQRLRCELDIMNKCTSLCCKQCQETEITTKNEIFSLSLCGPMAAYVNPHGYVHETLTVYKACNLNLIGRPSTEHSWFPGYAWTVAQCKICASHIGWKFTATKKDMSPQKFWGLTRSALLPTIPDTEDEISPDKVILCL
How it was run: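 PARP1 immunoblot of MDA-MB-436 lysates after 24 h exposure at 1, 10, 100 and 1000 nM; RIPA lysis, 20-30 µg protein per lane, β-tubulin as loading control, band density normalized to DMSO control.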

[2] = molecular target: Poly [ADP-ribose] polymerase 1 (Homo sapiens, UniProt P09874); test: Inhibition of recombinant human C-terminal His-tagged PARP1 expressed in Sf9 insect cells preincubated for 20 mins in presence of activated DNA followed by […] addition and further incubated for 2 hrs by chemiluminescence assay
Chain of Poly [ADP-ribose] polymerase 1 (P09874 whole entry): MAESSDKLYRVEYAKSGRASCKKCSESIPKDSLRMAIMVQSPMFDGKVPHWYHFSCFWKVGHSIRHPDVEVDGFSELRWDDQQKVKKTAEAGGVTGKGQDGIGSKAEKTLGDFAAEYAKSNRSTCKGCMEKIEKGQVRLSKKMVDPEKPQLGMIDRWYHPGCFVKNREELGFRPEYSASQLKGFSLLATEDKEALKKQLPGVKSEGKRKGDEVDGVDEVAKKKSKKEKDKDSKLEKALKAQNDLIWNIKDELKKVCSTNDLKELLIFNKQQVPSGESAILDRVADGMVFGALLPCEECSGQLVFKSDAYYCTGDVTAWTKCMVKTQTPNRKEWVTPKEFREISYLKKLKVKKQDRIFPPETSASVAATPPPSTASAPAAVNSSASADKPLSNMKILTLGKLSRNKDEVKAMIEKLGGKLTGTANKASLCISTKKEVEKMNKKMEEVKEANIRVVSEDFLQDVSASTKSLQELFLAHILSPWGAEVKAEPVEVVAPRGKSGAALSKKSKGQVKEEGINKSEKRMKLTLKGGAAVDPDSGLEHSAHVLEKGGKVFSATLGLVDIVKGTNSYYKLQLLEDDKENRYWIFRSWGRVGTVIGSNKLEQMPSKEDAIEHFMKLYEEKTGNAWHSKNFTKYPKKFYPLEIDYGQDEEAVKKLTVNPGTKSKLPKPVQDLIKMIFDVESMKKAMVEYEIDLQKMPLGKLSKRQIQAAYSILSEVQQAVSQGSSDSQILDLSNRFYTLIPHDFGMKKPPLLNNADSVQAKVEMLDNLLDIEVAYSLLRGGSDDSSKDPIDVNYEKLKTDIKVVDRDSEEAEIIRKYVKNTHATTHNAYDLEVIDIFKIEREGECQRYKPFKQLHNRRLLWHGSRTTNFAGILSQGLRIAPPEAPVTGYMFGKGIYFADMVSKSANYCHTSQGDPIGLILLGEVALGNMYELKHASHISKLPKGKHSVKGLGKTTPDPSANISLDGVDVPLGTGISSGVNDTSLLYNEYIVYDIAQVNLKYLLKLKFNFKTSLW

[3] = molecular target: T1, Protein cereblon/Poly [ADP-ribose] polymerase 1; test: Protac activity at CRBN/PARP1 in human Capan1 cells assessed as induction of PARP1 degradation at 1 to 1000 nM incubated for 24 hrs by Western blot analysis; format: cell-based; settings: CAPAN-1, dose nM 1-1000, time 24.0 hrs
How it was run: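 Capan-1 cells were treated 24 h (1-1000 nM, or a wider dose range for DC50). Lysis was in RIPA buffer with protease inhibitors, and 20-30 μg protein was blotted. PARP1 was normalized to β-tubulin and to DMSO control, quantified by densitometry. DC50 came from two independent experiments.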

[4] = molecular target: T1, Protein cereblon/Poly [ADP-ribose] polymerase 1; test: Protac activity at CRBN/PARP1 in human SW620 cells assessed as reduction in PARP1 protein level at 0.01 to 10 uM incubated for 12 hrs by western blot analysis; format: cell-based; settings: SW-620, dose microM 0.01-10, time 12.0 hrs
How it was run: (§2)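 MDA-MB-436 or SW620 cells dosed at 1, 10, 100, 1000 nM and 10 µM for 12 h; PARP1 assessed by western blot of RIPA lysates (20-30 µg protein), β-tubulin as loading control.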

[5] = molecular target: T1, Protein cereblon/Poly [ADP-ribose] polymerase 1; test: Protac activity at CRBN/PARP1 in human MDA-MB-436 cells assessed as reduction in PARP1 protein level at 0.01 to 10 uM incubated for 12 hrs by western blot analysis; format: cell-based; settings: dose microM 0.01-10, time 12.0 hrs; how it was run: as §2
[6] = molecular target: von Hippel-Lindau disease tumor suppressor/Poly [ADP-ribose] polymerase 1 (Homo sapiens) (UniProt P09874+P40337); test: Protac activity at VHL/PARP1 in human MDA-MB-436 cells assessed as reduction in PARP1 protein level at 1 uM incubated for 24 hrs by western blot analysis; format: cell-based
Chain of von Hippel-Lindau disease tumor suppressor/Poly [ADP-ribose] polymerase 1 (Homo sapiens) (P09874 whole entry, looked up): as the sequence (P09874 whole entry) above
Chain of von Hippel-Lindau disease tumor suppressor/Poly [ADP-ribose] polymerase 1 (Homo sapiens) (P40337 whole entry, looked up): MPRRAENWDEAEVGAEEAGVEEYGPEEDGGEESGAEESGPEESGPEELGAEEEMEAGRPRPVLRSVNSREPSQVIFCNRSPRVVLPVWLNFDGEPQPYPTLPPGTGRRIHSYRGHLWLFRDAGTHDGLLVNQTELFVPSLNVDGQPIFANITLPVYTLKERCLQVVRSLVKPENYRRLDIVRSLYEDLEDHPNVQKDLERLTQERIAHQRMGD

Compound	IC50 (MDA-MB-436)	IC50 (CAPAN-1)	further results
O=C(CCCCCNC(=O)COc1cccc2c1C(=O)N(C1CCC(=O)NC1=O)C2=O)NCCCC(=O)N1CCN(C(=O)c2cc(Cc3n[nH]c(=O)c4ccccc34)ccc2F)CC1 (configuration not stated)	1.9 µM	8.7 µM	–
O=C(CCCCCCCCCCC(=O)N1CCN(C(=O)c2cc(Cc3n[nH]c(=O)c4ccccc34)ccc2F)CC1)NCCOCCOCCNc1cccc2c1C(=O)N(C1CCC(=O)NC1=O)C2=O (configuration not stated)	0.064 µM	0.134 µM	–
O=C(CCCCCCCCCCCCC(=O)N1CCN(C(=O)c2cc(Cc3n[nH]c(=O)c4ccccc34)ccc2F)CC1)NCCNc1cccc2c1C(=O)N(C1CCC(=O)NC1=O)C2=O (configuration not stated)	0.025 µM	0.118 µM	–
CN1C(=O)CCC(N2C(=O)c3cccc(NCCNC(=O)CCCCCCCCCCC(=O)N4CCN(C(=O)c5cc(Cc6n[nH]c(=O)c7ccccc67)ccc5F)CC4)c3C2=O)C1=O (configuration not stated)	–	–	Activity [1]: inactive; IC50 [2]: 0.00264 µM; Activity [3]: inactive
O=C(CCCCCCCCCCC(=O)N1CCN(C(=O)c2cc(Cc3n[nH]c(=O)c4ccccc34)ccc2F)CC1)NCCNc1ccc2c(c1)C(=O)N(C1CCC(=O)NC1=O)C2=O (configuration not stated)	0.035 µM	0.159 µM	–
CN(CCOCCOCCOCCOCCOCCOCCNc1cccc2c1C(=O)N(C1CCC(=O)NC1=O)C2=O)Cc1ccc(-c2[nH]c3cc(F)cc4c3c2CCNC4=O)cc1 (configuration not stated)	0.71 µM	0.95 µM	Activity [4]: Active; Activity [5]: Active
O=C(COc1cccc2c1C(=O)N(C1CCC(=O)NC1=O)C2=O)NCCCCCC(=O)N1CCN(C(=O)c2cc(Cc3n[nH]c(=O)c4ccccc34)ccc2F)CC1 (configuration not stated)	9.4 µM	> 10 µM	–
O=C(CCCCCCC(=O)N1CCN(C(=O)c2cc(Cc3n[nH]c(=O)c4ccccc34)ccc2F)CC1)NCCNc1cccc2c1C(=O)N(C1CCC(=O)NC1=O)C2=O (configuration not stated)	0.83 µM	4.1 µM	–
O=C(CCCNC(=O)COc1cccc2c1C(=O)N(C1CCC(=O)NC1=O)C2=O)NCCCC(=O)N1CCN(C(=O)c2cc(Cc3n[nH]c(=O)c4ccccc34)ccc2F)CC1 (configuration not stated)	5.3 µM	> 10 µM	–
O=C(COc1cccc2c1C(=O)N(C1CCC(=O)NC1=O)C2=O)NCCCC(=O)N1CCN(C(=O)c2cc(Cc3n[nH]c(=O)c4ccccc34)ccc2F)CC1 (configuration not stated)	> 10 µM	> 10 µM	–
O=C(CCCCCCCCC(=O)N1CCN(C(=O)c2cc(Cc3n[nH]c(=O)c4ccccc34)ccc2F)CC1)NCCNc1cccc2c1C(=O)N(C1CCC(=O)NC1=O)C2=O (configuration not stated)	0.123 µM	0.495 µM	–
Cc1ncsc1-c1ccc(CNC(=O)[C@@H]2C[C@@H](O)CN2C(=O)[C@@H](NC(=O)CCCNC(=O)CCCCCCCCCCC(=O)N2CCN(C(=O)c3cc(Cc4n[nH]c(=O)c5ccccc45)ccc3F)CC2)C(C)(C)C)cc1	0.68 µM	0.87 µM	Activity [6]: inactive
O=C(CCCCCCCCCC(=O)N1CCN(C(=O)c2cc(Cc3n[nH]c(=O)c4ccccc34)ccc2F)CC1)NCCNc1cccc2c1C(=O)N(C1CCC(=O)NC1=O)C2=O (configuration not stated)	0.029 µM	0.264 µM	–
O=C(CCCNC(=O)CNc1cccc2c1C(=O)N(C1CCC(=O)NC1=O)C2=O)NCCCCCC(=O)N1CCN(C(=O)c2cc(Cc3n[nH]c(=O)c4ccccc34)ccc2F)CC1 (configuration not stated)	2.2 µM	7.1 µM	–
